Screening data as filed in PubChem BioAssay.
Compounds with a hit are over-represented: about 4.7% of the library has one in this group of screens.
aSyn UTR inh = MLPCN primary screen, SNCA 5' untranslated region. inhibition, % (tested at 7.5 µM). alpha-synuclein 5'UTR reporter, inhibitor activity. 300,000 compounds, 0.82% hits; in the data active = inhibition above about 60%;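 note: H4 neuroglioblastoma cells stably carrying SNCA 5'UTR luciferase fusion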
Jurkat NFkB inh = lowers PMA/ionomycin-induced NF-kB signal in Jurkat cells; PMA/ionomycin-induced NF-kB luciferase reporter, luminescence; inhibition, % at 4 µM; 330,000 compounds, 0.53% hits; in the data active = inhibition above about 50%
697 NFkB inh = inhibitors of the PMA/ionomycin-induced NF-kB reporter in 697 B cells | 330,000 compounds, 0.33% hits | 697 B-cell NF-kB luciferase reporter, 16 h | inhibition, % at 4 µM | AID 435022; in the data active = inhibition above about 35%
VIM-2 inhibitor = blocks Pseudomonas aeruginosa VIM-2 metallo-beta-lactamase | inhibition, % at 5.6 µM | purified VIM-2, nitrocefin hydrolysis, epi-absorbance fluorescence | 290,000 compounds, 0.89% hits;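 active = inhibition above the mean of all tested compounds plus 3 SD, cutoff set per screening run, cut at about 7.5% in these data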;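 note: red hydrolysis product quenches plate fluorescence so inhibitors raise well fluorescence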
Mdm2 MdmX PPI = inhibitors of human Mdm2/MdmX interaction; SaOS-2 split-luciferase Mdm2/MdmX complementation, luminescence; 330,000 compounds, 3% hits; inhibition, % at 8 µM;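 active = inhibition of at least 50% at 8 µM in the primary screen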
IMP-1 inhibitor = inhibitors of Pseudomonas aeruginosa IMP-1 metallo-beta-lactamase; 290,000 compounds, 0.45% hits; purified IMP-1, nitrocefin hydrolysis, epi-absorbance fluorescence; inhibition, % at 5.6 µM; AID 1556;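 active = inhibition above the mean plus 3 SD of all compounds in the same screening run, cut at about 4.5% in these data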
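system = purified recombinant IMP-1 beta-lactamase | amount = 0.2 nM IMP-1, as dispensed | medium = HEPES buffer pH 7.1 with ZnSO4 and Brij 35 | times = 25 °C, 15 min preincubation, 25 min reaction | detection = plate fluorescence quenching by hydrolysis product, ex 480/em 530 nm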
697 NFkB conf = lowers PMA/ionomycin-induced NF-kB signal in 697 B cells; shares compounds with 697 NFkB inh; 697 B-cell NF-kB luciferase, 16 h; 2,000 compounds, 35% hits; inhibition, % at 4 µM; in the data active = inhibition mostly above about 28%, no sharp cut-off; inactive = mostly below about 22%
Hits are given with their value; - = inactive; ? = inconclusive; . = not tested or not shown.

SMILES | aSyn UTR inh | Jurkat NFkB inh | 697 NFkB inh | VIM-2 inhibitor | Mdm2 MdmX PPI | IMP-1 inhibitor | 697 NFkB conf
O=C(N/N=C/c1cccnc1)c1cccc(F)c1 | - | - | - | - | - | - | .
COc1ccc(-c2sc3ccc(OC)cc3c2-c2ccc(OCCN3CCOCC3)cc2)cc1 | . | . | - | . | - | . | .
N#C/C(=C\c1ccc(C(=O)O)cc1)c1ccccn1 | - | - | - | - | - | - | .
COc1ccc(C)cc1NC(=O)C1CCN(S(=O)(=O)c2cccs2)CC1 | - | - | - | - | - | - | .
Cc1cc2ncc(-c3cccs3)nc2cc1C | - | - | - | - | - | - | -
CCCSc1nc2sc3c(c2c(=O)[nH]1)CCN(Cc1ccccc1)C3 | - | - | - | - | - | - | .
CCC(=O)N1CCN(CCN=CC2=C(O)CC(c3ccc(OC)cc3)CC2=O)CC1 (configuration not stated) | - | - | - | - | - | - | .
N=c1c2c(n(Cc3ccc(F)cc3)c3c1CCC3)CCCC2 | - | - | - | - | - | - | .
Cc1cc(C(=O)COC(=O)c2cccn2C)c(C)n1Cc1ccco1 | 77 | - | - | - | - | - | -
O=C(N/N=C/c1ccc(Cl)cc1)C(=O)N1CCCCCC1 | - | - | - | - | - | - | .
CCCCc1cc(=O)oc2cc(OCC(=O)N(CC)CC)ccc12 | - | - | 39 | - | - | - | -
CCOC(=O)c1cc(CC)sc1N1C(=O)CC(Sc2ncccc2C(=O)O)C1=O (configuration not stated) | - | - | 46 | - | - | - | -
COc1ccc(CCNC(=O)c2cc(-c3cccs3)on2)cc1OC | - | - | - | - | - | - | .
CCCCN(Cc1ccccc1)C(=O)CCN1C(=O)C2C3C=CC(C3)C2C1=O (configuration not stated) | - | - | - | - | - | - | .
Cc1cccc(-c2cc(C(=O)Nc3ccc4c(c3)OCCO4)c3ccccc3n2)c1 | - | - | - | - | - | - | .
Cc1cccc(N2CN(Cc3ccco3)CNC2=S)c1C | - | - | - | - | - | - | .
COC(=O)c1[nH]c2ccc(C)cc2c1NC(=O)Nc1ccccc1OC | - | - | 36 | - | - | - | 26
c1ccc2nc(-c3nc4ccccc4[nH]3)ccc2c1 | 74 | - | - | - | - | - | -
Cc1ccc(C(=O)NC(=S)Nc2ccc(NC(=O)c3cccc(Cl)c3)cc2)cc1 | - | - | - | - | - | - | -
NC(=O)c1ccccc1N/C=C1\CCCCC1=O | - | - | - | - | - | - | .
CC(=O)Nc1ccc(C(=O)Nc2nc(-c3ccccn3)cs2)cc1 | - | - | - | - | - | - | .
CC(=O)c1ccc(N=Nc2ccc(C)cc2)cc1 | ? | - | - | - | - | - | -
O=C(COc1ccc([N+](=O)[O-])cc1)Nc1cccnc1 | - | - | - | - | - | - | .
COc1cccc(NC(=S)NN=C2CCCCCC2)c1 | - | - | - | - | - | - | .
CCCC(=O)Nc1ccc(Sc2ccc([N+](=O)[O-])cc2)cc1 | - | - | 41 | - | - | - | 35
SMILES | aSyn UTR inh | Jurkat NFkB inh | 697 NFkB inh | VIM-2 inhibitor | Mdm2 MdmX PPI | IMP-1 inhibitor | 697 NFkB conf
CCN1CCN(c2ccc(S(=O)(=O)N3CCCCC3)cc2NC(=O)Cc2ccccc2)CC1 | - | - | - | . | - | . | .
CC(=O)c1ccc(N2CCN(c3ccnc4cc(Cl)ccc34)CC2)cc1 | - | - | 42 | - | - | - | -
COc1ccc2nc(Sc3c([N+](=O)[O-])nc(C)n3Cc3ccccc3)[nH]c2c1 | - | - | 39 | - | - | - | 47
CNC(=O)CCc1nc(-c2ccc(C(C)(C)C)cc2)no1 | - | - | 84.3 | - | - | - | 72.2
O=C(Nc1cccc(Br)c1)c1ccc2c(c1)SC1=NS(=O)(=O)CCN12 | . | - | 46 | . | - | . | 41
Cc1oc2c(c1C(=O)O)C(=O)c1ccccc1C2=O | - | - | - | - | - | - | .
O=C(c1cc2nc(-c3ccccc3)cc(-c3ccccc3)n2n1)N1CCCC1 | - | - | - | - | - | - | .
Clc1ccc(OCc2cc(-c3ccccc3)no2)c(Cl)c1 | - | - | - | - | - | - | -
O=C(O)c1cc(NC(=O)c2cccc(N3C(=O)c4ccccc4C3=O)c2)cc(C(=O)O)c1 | - | - | - | - | - | - | .
O=C(c1cc2nc(-c3ccccc3)cc(-c3ccccc3)n2n1)N1CCN(C(=O)c2ccco2)CC1 | - | - | 42 | - | - | - | 36
CNC(=O)c1cc(Nc2nnc(-c3ccc(O)cc3)c3ccccc23)ccc1OC | - | - | 35.4 | - | - | - | 28.9
NS(=O)(=O)c1ccc(NC(=O)COC(=O)CN2C(=O)C3CC=CCC3C2=O)cc1 (configuration not stated) | . | - | - | . | - | . | .
Cc1nn(C(=O)Cn2ccc([N+](=O)[O-])n2)c(C)c1Br | - | - | - | - | - | - | .
OC(CNCCc1ccc(Cl)cc1)COc1ccc2ccccc2c1 (configuration not stated) | . | . | . | - | . | - | .
O=C(COc1ccccc1)OCC(=O)c1ccc(S(=O)(=O)N2CCCCC2)cc1 | . | - | - | . | - | . | .
Cc1noc(COc2ccccc2OCC(N)=O)c1Cl | - | - | 38 | - | - | - | -
C=CCNC(=O)CSc1nc2ccccc2c(=O)n1CCc1ccc(OC)c(OC)c1 | - | - | - | - | - | - | .
O=C1N/C(=C\c2nc3ccccc3s2)c2ccccc21 | - | - | - | - | - | - | -
Cc1cc(C)nc(NC2=NCC(=O)N2c2ccc(F)c(Cl)c2)n1 | - | - | 39.8 | - | - | - | -
CCOc1ccc(NC(=O)CN(C)C(=O)c2ccc3nc(CC)c(CC)nc3c2)cc1OCC | - | - | - | . | - | . | .
Cc1cccc(-n2ncc3c2CCCC3NC(=O)c2ccc[n+]([O-])c2)c1C (configuration not stated) | - | - | - | - | - | - | .
COc1ccc(C(=O)NCc2ccon2)cc1OC1CCN(C(C)C)CC1 | - | - | - | - | - | - | .
O=C(c1ccc2c(=O)n(-c3ccccc3)c(=S)[nH]c2c1)N1CCN(c2ccccc2)CC1 | . | - | - | . | - | . | .
Nc1ncnc(NCc2ccccc2)c1[N+](=O)[O-] | - | - | - | - | - | - | .
CC(=O)c1cccc(NC(=S)NC(=O)c2ccc(C)cc2)c1 | - | - | - | - | - | - | .
SMILES | aSyn UTR inh | Jurkat NFkB inh | 697 NFkB inh | VIM-2 inhibitor | Mdm2 MdmX PPI | IMP-1 inhibitor | 697 NFkB conf
O=C(NCCNCCO)C1(C(F)(F)F)C/C(=C\Cc2ccccc2)CCCO1 (configuration not stated) | - | - | - | . | - | . | .
O=C(Nc1ccc(-c2noc(-c3cccs3)n2)cc1)c1cccnc1 | - | - | - | - | - | - | -
Cc1cc2sc(NC(=O)c3ccco3)nc2cc1Cl | - | - | - | - | - | - | -
COc1ccc(Cc2nnc(SCC(=O)Nc3ccccc3)[nH]c2=O)cc1 | - | - | - | . | - | . | .
CN(C)C(=O)CCc1nc(-c2ccc(C(C)(C)C)cc2)no1 | - | - | 81.4 | - | - | - | 77.2
COCCNC(=O)/C(C#N)=C\c1ccc(CNC(=O)C(=O)Nc2ccc(C)c(C)c2)o1 | - | - | - | - | - | - | .
Cc1cc(C(=O)Cn2nnc3ccccc3c2=O)c(C)n1Cc1cccs1 | - | - | - | - | - | - | -
CCC(=O)Nc1ccc2oc(-c3cccc(C)c3)nc2c1 | . | - | - | - | - | - | -
